Tests used:
K562 [1] = assay: Hoechst 33342 nuclear morphological analysis of apoptosis; assay type: cell-based; settings: Homo sapiens, K562, 24 h, read-out: AP50 (50% induction of apoptosis), Hoechst 33342 staining (Hoe)
Outline: (§1)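 Seeded at 0.5 x 10⁶ cells/well in 12-well plates and treated 24 h. Cells were pelleted (400 g, 5 min, 4 °C), washed in PBS, fixed in 4% paraformaldehyde, cytospun, air-dried, then stained with 10 μg/ml Hoechst 33342 for 10 min in the dark. Fluorescence microscopy: 200 cells counted, scored by condensed/intense nuclei, shrinkage, blebbing and apoptotic bodies. % apoptotic nuclei calculated. AP50 = concentration giving 50% apoptotic cells.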

KG1a [2] = assay: CellTiter-Glo luminescent cell viability assay; assay type: cell-based, human; settings: 24 h
Outline: (§2)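 Cells grown in RPMI 1640 with 10% FBS, 1.5 mM L-glutamine and penicillin/streptomycin at 37 °C, 5% CO2. Seeded at 2.5 x 10³ cells/well and exposed 24 h to ethanol-dissolved test compound (0, 2, 10, 50, 250, 500 µM) with 0.1% ethanol vehicle. ATP luminescence normalized to vehicle (100%). IC50 taken from linear regression. Lowest significant dose set by one-way ANOVA/Tukey, p<0.05. Triplicates, three independent experiments.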

THP-1 [3] = assay: Hoechst 33342 nuclear morphological analysis of apoptosis; assay type: cell-based; settings: Homo sapiens, THP-1, 24 h, read-out: AP50 (50% induction of apoptosis), Hoechst 33342 staining (Hoe)
Outline: as §1

non-tumor cells (CD34+) [4] = assay: Hoechst 33342 nuclear morphological analysis of apoptosis; assay type: cell-based; settings: 24 h, read-out: AP50 (50% induction of apoptosis), Hoechst 33342 staining (Hoe)
Outline: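 CD34+ cells treated 24 h across the IC25–IC50 range, then pelleted (400 g, 4 °C) and fixed in 4% paraformaldehyde/PBS. Cytospins were air-dried and stained with 10 μg/ml Hoechst 33342 for 10 min in the dark, then viewed by fluorescence microscopy. 200 cells were scored per sample as % apoptotic nuclei (shrinkage, blebbing, chromatin condensation, apoptotic bodies). AP50 = concentration giving 50% apoptosis.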

THP-1 [5] = assay: Cell cycle analysis, propidium iodide flow cytometry; assay type: cell-based, human; settings: THP-1, IC50 dose, 24 h; vehicle control G0/G1 = 42.3%
Outline: (§3)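 Seeded at 0.5 x 10^6 cells per well in 12-well plates and treated 24 h at the IC50 concentration of each test compound from CellTiter-Glo. Cells were pelleted (400 g, 5 min), PBS-washed and fixed in 80% ethanol overnight at -20 °C. Staining used 50 µg/mL PI plus RNase overnight at 4 °C.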

KG1a [6] = assay: as above; assay type: cell-based, human; settings: IC50 dose, 24 h, vehicle control G0/G1 = 44.6%
Outline: as §3

HL60 [7] = assay: NucView caspase 3 activity assay by flow cytometry; assay type: cell-based, human
Outline: (§4)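 Seeded at 0.5 x 10⁶ cells/well and treated 24 h, with series of 0–50 or 0–250 µM depending on compound. Normalized to vehicle (0% apoptosis). Mean ± STD, three independent experiments in triplicate. One-way ANOVA/Tukey, p<0.05. AP50 = concentration giving 50% apoptotic cells.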

U937 [8] = assay: NucView caspase 3 activity assay by flow cytometry; assay type: cell-based, human
Outline: as §4

non-tumor cells (CD34+) [9] = assay: NucView caspase 3 activity assay by flow cytometry; assay type: cell-based; settings: 24 h
CCRF-CEM [10] = assay: NucView caspase 3 activity assay by flow cytometry; assay type: cell-based, human; settings: 24 h
Outline: as §4

[11] = tested on: non-tumor cord blood (CD34+) cells; assay: CellTiter-Glo luminescent cell viability assay; assay type: cell-based; settings: 24 h
Outline: as §2

MOLT-3 = assay: Hoechst 33342 nuclear morphological analysis of apoptosis; assay type: cell-based; settings: Homo sapiens, MOLT-3, 24 h, read-out: AP50 (50% induction of apoptosis), Hoechst 33342 staining (Hoe)
Outline: as §1

HL60 [12] = assay: as above; assay type: cell-based; settings: Homo sapiens, HL-60, 24 h, read-out: AP50 (50% induction of apoptosis), Hoechst 33342 staining (Hoe)
Outline: as §1

JURKAT = assay: CellTiter-Glo luminescent cell viability assay; assay type: cell-based, human; settings: 24 h, doses 0, 2, 10, 50, 250, 500 µM, p<0.05
Outline: as §2

K562 [13] = assay: CellTiter-Glo luminescent cell viability assay; assay type: cell-based, human; settings: K562, 24 h, doses 0, 2, 10, 50, 250, 500 µM, p<0.05
Outline: as §2

THP-1 [14] = assay: CellTiter-Glo luminescent cell viability assay; assay type: cell-based, human; settings: THP-1, 24 h, doses 0, 2, 10, 50, 250, 500 µM, p<0.05
Outline: as §2

KG1a [15] = assay: NucView caspase 3 activity assay by flow cytometry; assay type: cell-based, human; settings: 24 h
Outline: as §4

[16] = tested on: non-tumor progenitor cells (CD34+); assay: Cell cycle analysis, propidium iodide flow cytometry; assay type: cell-based; settings: 24 h, within the IC50 ranges used to treat the leukemic cell lines
U937 [17] = assay: Hoechst 33342 nuclear morphological analysis of apoptosis; assay type: cell-based; settings: Homo sapiens, U-937, 24 h, read-out: AP50 (50% induction of apoptosis), Hoechst 33342 staining (Hoe)
Outline: as §1

HL60 [18] = assay: Cell cycle analysis, propidium iodide flow cytometry; assay type: cell-based, human; settings: HL60, IC50 dose, 24 h; vehicle control G0/G1 = 56.8%
Outline: as §3

CCRF-CEM [19] = assay: as above; assay type: cell-based, human; settings: IC50 dose, 24 h, vehicle control G0/G1 = 41.9%
Outline: as §3

KG1a [20] = assay: Hoechst 33342 nuclear morphological analysis of apoptosis; assay type: cell-based; settings: Homo sapiens, KG-1a, 24 h, read-out: AP50 (50% induction of apoptosis), Hoechst 33342 staining (Hoe)
Outline: as §1

Cc1cc(O)c2c(c1)C(=O)c1cc(O)cc(O)c1C2=O [Emodin]
EC50 (K562 [1]): > 500 µM
IC50 (KG1a [2]; Homo sapiens, KG-1a, read-out: IC50 (50% inhibition of cellular proliferation)): 15 µM
The lowest dose of polyphenols at which there was a significant inhibition of cell proliferation compared to the vehicle control (KG1a [2]; KG1a, doses 0, 2, 10, 50, 250, 500 µM, p<0.05): 2 µM
EC50 (THP-1 [3]): 10 µM
EC50 (non-tumor cells (CD34+) [4]): > 500 µM
Percentage of cells in G0/G1 phase of cell cycle (significant accumulation) (THP-1 [5]): G0/G1= 50.8%
Percentage of cells in G0/G1 phase of cell cycle (significant accumulation) (KG1a [6]): G0/G1 =52.9%
The lowest dose of polyphenols at which there was a significant induction of apoptosis compared to the vehicle control (HL60 [7]; HL60, caspase 3 activity, 24 h, p<0.05): 10 µM
EC50 (HL60 [7]; Homo sapiens, HL-60, 24 h, read-out: AP50 (50% induction of apoptosis), Caspase 3 activity assay (C3)): 8.5 µM
EC50 (U937 [8]; Homo sapiens, U-937, 24 h, read-out: AP50 (50% induction of apoptosis), Caspase 3 activity assay (C3)): 4 µM
The lowest dose of polyphenols at which there was a significant induction of apoptosis compared to the vehicle control (U937 [8]; U937, caspase 3 activity, 24 h, p<0.05): 2 µM
EC50 (non-tumor cells (CD34+) [9]; read-out: AP50 (50% induction of apoptosis), Caspase 3 activity assay (C3)): > 10 µM
The lowest dose of polyphenols at which there was a significant induction of apoptosis compared to the vehicle control (non-tumor cells (CD34+) [9]; CD34+ non-tumour control cells, caspase 3 activity, p<0.05): 10 µM
EC50 (CCRF-CEM [10]; Homo sapiens, read-out: AP50 (50% induction of apoptosis), Caspase 3 activity assay (C3)): > 10 µM
The lowest dose of polyphenols at which there was a significant induction of apoptosis compared to the vehicle control (CCRF-CEM [10]; caspase 3 activity, p<0.05): 10 µM
IC50 ([11]; read-out: IC50 (50% inhibition of cellular proliferation), CD34+ non-tumour control cells, 24 h treatment): ~150 µM
The lowest dose of polyphenols at which there was a significant inhibition of cell proliferation compared to the vehicle control ([11]; CD34+ non-tumour control cells, doses 0, 2, 10, 50, 250, 500 µM, p<0.05): 50 µM
EC50 (MOLT-3): 9 µM
EC50 (HL60 [12]): 6 µM
The lowest dose of polyphenols at which there was a significant inhibition of cell proliferation compared to the vehicle control (JURKAT): 2 µM
The lowest dose of polyphenols at which there was a significant inhibition of cell proliferation compared to the vehicle control (K562 [13]): 2 µM
The lowest dose of polyphenols at which there was a significant inhibition of cell proliferation compared to the vehicle control (THP-1 [14]): 2 µM
EC50 (KG1a [15]; Homo sapiens, KG-1a, read-out: AP50 (50% induction of apoptosis), Caspase 3 activity assay (C3)): > 10 µM
The lowest dose of polyphenols at which there was a significant induction of apoptosis compared to the vehicle control (KG1a [15]; KG1a, caspase 3 activity, p<0.05): 2 µM
Cell cycle arrest in non-tumour control cells [16]: No Arrest <50µM
EC50 (U937 [17]): 27 µM
Percentage of cells in G0/G1 phase of cell cycle (significant accumulation) (HL60 [18]): G0/G1 =67.7%
Percentage of cells in G0/G1 phase of cell cycle (significant accumulation) (CCRF-CEM [19]): G0/G1 =50%
EC50 (KG1a [20]): > 500 µM
